Results from ChEMBL document CHEMBL4371064, “Erythrofordins D and E, two new cassaine-type diterpenes from Erythrophleum suaveolens” (2019).

What was measured:
Format in all cases: functional
[1] = tested on: NCI/ADR-RES; test: Growth inhibition of human NCI/ADR-RES cells incubated for 48 hrs by sulforhodamine B assay
Outline: (§1)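 Run in the NCI-60 human tumour cell line panel with dose-response testing. GI50 was determined for each cell line from its dose-response data.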

[2] = tested on: OVCAR-5; test: Growth inhibition of human OVCAR5 cells incubated for 48 hrs by sulforhodamine B assay; details: OVCAR-5, 48 h; outline: as §1
[3] = tested on: NCI-H522; test: Growth inhibition of human NCI-H522 cells incubated for 48 hrs by sulforhodamine B assay; details: NCI-H522, 48 h; outline: as §1
[4] = tested on: ACHN; test: Growth inhibition of human ACHN cells incubated for 48 hrs by sulforhodamine B assay; outline: as §1
[5] = tested on: SF-268; test: Growth inhibition of human SF268 cells incubated for 48 hrs by sulforhodamine B assay; details: SF-268, 48 h; outline: as §1
[6] = tested on: IGROV-1; test: Growth inhibition of human IGROV1 cells incubated for 48 hrs by sulforhodamine B assay; details: IGROV-1, 48 h; outline: as §1
[7] = tested on: SK-MEL-2; test: Growth inhibition of human SK-MEL-2 cells incubated for 48 hrs by sulforhodamine B assay; details: SK-MEL-2, 48 h; outline: as §1
[8] = tested on: HL-60(TB); test: Growth inhibition of human HL-60(TB) cells incubated for 48 hrs by sulforhodamine B assay; details: HL-60, 48 h
Outline: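 Run within the NCI-60 human tumour cell line panel as a dose-response screen. For each cell line the readouts are GI50, TGI and LC50. Per-line log values also feed a mean-graph analysis, in which the arithmetic mean of the log values across all lines is subtracted from each line's log value.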

[9] = tested on: CAKI-1; test: Growth inhibition of human Caki1 cells incubated for 48 hrs by sulforhodamine B assay; details: CAKI-1, 48 h; outline: as §1
[10] = tested on: MDA-MB-468; test: Growth inhibition of human MDA-MB-468 cells incubated for 48 hrs by sulforhodamine B assay; details: MDA-MB-468, 48 h; outline: as §1
[11] = tested on: NCI-H23; test: Growth inhibition of human NCI-H23 cells incubated for 48 hrs by sulforhodamine B assay; details: NCI-H23, 48 h; outline: as §1
[12] = tested on: SK-OV-3; test: Growth inhibition of human SKOV3 cells incubated for 48 hrs by sulforhodamine B assay; details: SK-OV-3, 48 h; outline: as §1
[13] = tested on: TK-10; test: Growth inhibition of human TK10 cells incubated for 48 hrs by sulforhodamine B assay; details: TK-10, 48 h
Outline: (§2)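 Tested in the NCI 60-human-tumour-cell-line screen using the five-dose format. GI₅₀ was derived from each cell line's dose-response. TGI and LC₅₀ were derived from the same dose-response data.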

[14] = tested on: MOLT-4; test: Growth inhibition of human MOLT4 cells incubated for 48 hrs by sulforhodamine B assay; details: MOLT-4, 48 h; outline: as §1
[15] = tested on: A549; test: Growth inhibition of human A549/ATCC cells incubated for 48 hrs by sulforhodamine B assay; details: A549, 48 h; outline: as §1
[16] = tested on: PC-3; test: Growth inhibition of human PC3 cells incubated for 48 hrs by sulforhodamine B assay; details: PC-3, 48 h; outline: as §1
[17] = tested on: BT-549; test: Growth inhibition of human BT549 cells incubated for 48 hrs by sulforhodamine B assay; details: BT-549, 48 h; outline: as §1
[18] = tested on: CCRF-CEM; test: Growth inhibition of human CCRF-CEM cells incubated for 48 hrs by sulforhodamine B assay; outline: as §1
[19] = tested on: M14; test: Growth inhibition of human M14 cells incubated for 48 hrs by sulforhodamine B assay; details: M14, 48 h; outline: as §1
[20] = tested on: HOP-62; test: Growth inhibition of human HOP62 cells incubated for 48 hrs by sulforhodamine B assay; details: HOP-62, 48 h; outline: as §1
[21] = tested on: NCI-H460; test: Growth inhibition of human NCI-H460 cells incubated for 48 hrs by sulforhodamine B assay; details: NCI-H460, 48 h; outline: as §1
[22] = tested on: Hs-578T; test: Growth inhibition of human Hs578T cells incubated for 48 hrs by sulforhodamine B assay; outline: as §1
[23] = tested on: SF-539; test: Growth inhibition of human SF539 cells incubated for 48 hrs by sulforhodamine B assay; details: SF-539, 48 h; outline: as §1
[24] = tested on: U-251; test: Growth inhibition of human U251 cells incubated for 48 hrs by sulforhodamine B assay; details: U-251, 48 h; outline: as §2
[25] = tested on: RPMI-8226; test: Growth inhibition of human RPMI8226 cells incubated for 48 hrs by sulforhodamine B assay; details: RPMI-8226, 48 h; outline: as §1
[26] = tested on: Malme-3M; test: Growth inhibition of human MALME-3M cells incubated for 48 hrs by sulforhodamine B assay; outline: as §1
[27] = tested on: SN12C; test: Growth inhibition of human SN12C cells incubated for 48 hrs by sulforhodamine B assay; outline: as §1
[28] = tested on: K562; test: Growth inhibition of human K562 cells incubated for 48 hrs by sulforhodamine B assay; details: K562, 48 h; outline: as §1
[29] = tested on: SW-620; test: Growth inhibition of human SW620 cells incubated for 48 hrs by sulforhodamine B assay; details: SW-620, 48 h; outline: as §2
[30] = tested on: UO-31; test: Growth inhibition of human UO31 cells incubated for 48 hrs by sulforhodamine B assay; details: UO-31, 48 h; outline: as §2
[31] = read-out: pLC50 (the source's name) (converted)

COC(=O)/C=C1\CC[C@H]2[C@@H](CC(=O)[C@H]3C(C)(C)C(=O)CC[C@]23C)[C@H]1C
GI50 [1]: 741 nM
CC50 [1, 31]: > 34700 nM
TGI ([1]; read-out: pTGI (converted)): 1910 nM
GI50 [2]: 776 nM
LC50 [2]: 21400 nM
TGI ([2]; read-out: pTGI (converted)): 2340 nM
GI50 [3]: 166 nM
LC50 [3]: > 34700 nM
TGI ([3]; read-out: pTGI (converted)): 977 nM
GI50 [4]: 162 nM
LC50 [4]: 1860 nM
TGI ([4]; read-out: pTGI (converted)): 617 nM
GI50 [5]: 331 nM
LC50 [5]: 1910 nM
TGI ([5]; read-out: pTGI (converted)): 813 nM
GI50 [6]: 1290 nM
LC50 [6]: > 34700 nM
TGI ([6]; read-out: pTGI (converted)): 7590 nM
GI50 [7]: 1050 nM
LC50 (concentration killing 50% of cells) [7]: > 34700 nM
TGI ([7]; read-out: pTGI (converted)): 4470 nM
GI50 [8]: 977 nM
LC50 [8]: > 34700 nM
TGI ([8]; read-out: pTGI (converted)): 2750 nM
GI50 [9]: 661 nM
LC50 [9]: 2950 nM
TGI ([9]; read-out: pTGI (converted)): 1380 nM
GI50 [10]: 1700 nM
CC50 [10, 31]: > 34700 nM
TGI ([10]; read-out: pTGI (converted)): 12300 nM
GI50 [11]: 661 nM
LC50 [11]: > 34700 nM
TGI ([11]; read-out: pTGI (converted)): 1780 nM
GI50 [12]: 1020 nM
LC50 [12]: > 34700 nM
TGI ([12]; read-out: pTGI (converted)): 3160 nM
GI50 [13]: 794 nM
LC50 (lethal concentration killing 50% of cells) [13]: 14800 nM
TGI ([13]; read-out: pTGI (converted)): 2400 nM
GI50 [14]: 195 nM
LC50 [14]: > 34700 nM
TGI ([14]; read-out: pTGI (converted)): 1150 nM
GI50 [15]: 427 nM
LC50 [15]: 1820 nM
TGI ([15]; read-out: pTGI (converted)): 891 nM
GI50 [16]: 933 nM
CC50 [16, 31]: > 34700 nM
TGI ([16]; read-out: pTGI (converted)): 2750 nM
GI50 [17]: 676 nM
LC50 [17]: 5130 nM
TGI ([17]; read-out: pTGI (converted)): 1660 nM
GI50 [18]: 708 nM
LC50 [18]: > 34700 nM
TGI ([18]; read-out: pTGI (converted)): 2290 nM
GI50 [19]: 1150 nM
LC50 [19]: 20000 nM
TGI ([19]; read-out: pTGI (converted)): 4270 nM
GI50 [20]: 550 nM
CC50 [20, 31]: 2630 nM
TGI ([20]; read-out: pTGI (converted)): 1200 nM
GI50 [21]: 170 nM
LC50 [21]: 2140 nM
TGI ([21]; read-out: pTGI (converted)): 661 nM
GI50 [22]: 417 nM
LC50 [22]: > 34700 nM
TGI ([22]; read-out: pTGI (converted)): 1660 nM
GI50 [23]: 575 nM
LC50 [23]: 2090 nM
TGI ([23]; read-out: pTGI (converted)): 1100 nM
GI50 [24]: 646 nM
LC50 [24]: 2630 nM
TGI ([24]; read-out: pTGI (converted)): 1320 nM
GI50 [25]: 1290 nM
LC50 [25]: > 34700 nM
TGI ([25]; read-out: pTGI (converted)): 22400 nM
GI50 [26]: 724 nM
LC50 [26]: 6920 nM
TGI ([26]; read-out: pTGI (converted)): 1660 nM
GI50 [27]: 513 nM
LC50 [27]: > 34700 nM
TGI ([27]; read-out: pTGI (converted)): 1860 nM
GI50 [28]: 1150 nM
LC50 [28]: > 34700 nM
TGI ([28]; read-out: pTGI (converted)): 5370 nM
GI50 [29]: 708 nM
LC50 [29]: 9120 nM
TGI ([29]; read-out: pTGI (converted)): 1700 nM
GI50 [30]: 550 nM
LC50 [30]: 2240 nM
TGI ([30]; read-out: pTGI (converted)): 1100 nM
